# Assay results: ChEMBL document CHEMBL1157145, “Cytotoxic activity of proflavine diureas: synthesis, antitumor, evaluation and DNA binding properties of 1',1''-(acridin-3,6-diyl)-3',3''-dialkyldiureas” (Bioorg Med Chem, 2008)
# pIC50: −log10 of the molar value. Active and inactive are the calls of the source. No cut-off for these calls is given here.
# Experiments:
# HeLa [1] = test: Cytotoxicity against human HeLa cells after 48 hrs by MTT assay; format: functional, cell-based
# HCT-116 [2] = test: Cell cycle arrest in human HCT116 cells assessed as accumulation at G2/M phase at 27 uM after 48 hrs; format: functional
# Outline: (§1)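 Cells seeded at 8 · 10^5 per 60 mm dish, allowed to settle 24 h (37 °C, 5% CO2), then exposed to the drug for 24 or 48 h. Adherent plus floating cells (5 · 10^5) were fixed in cold 70% ethanol at −20 °C overnight, treated with RNase A (100 µg/mL) and stained with propidium iodide (20 µg/mL) in Vindelov's solution for 30 min at RT. Flow cytometry used 488 nm excitation, FL-2 at 585 ± 21 nm, and histograms were modelled for G0/G1, S and G2/M fractions.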
# DNA [3] = test: Binding affinity to calf thymus DNA at 5.5 uM by absorption titration; format: nucleic-acid assay; conditions: Bos taurus
# Outline: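 Compound (5.5 µM) in 0.01 M Tris, pH 7.4, 25 °C. UV–vis spectra recorded over ctDNA 0–35 µM bp in 5 µM steps, corrected for dilution. ctDNA concentration from A260, expressed in base pairs.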
# DNA [4] = test: Binding affinity to calf thymus DNA at 4 uM by fluorescence spectrophotometric titration; format: nucleic-acid assay; conditions: Bos taurus
# Outline: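 ctDNA sonicated in TE buffer, concentration taken from A260 and given in base pairs. Compound (4 µM) in 0.01 M Tris, pH 7.4, 25 °C titrated with ctDNA (0–55 µM bp) until spectra stopped changing. Excitation 424 nm, slit widths 10 nm; binding constant derived from the change in emission.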
# DNA [5] = test: Binding affinity to calf thymus DNA at 50 uM by circular dichroism spectrophotometric titration; format: nucleic-acid assay; conditions: Bos taurus
# HeLa [6] = test: Cytotoxicity against human HeLa cells after 72 hrs by MTT assay; format: functional, cell-based
# HCT-116 [7] = test: Cytotoxicity against human HCT116 cells after 48 hrs by MTT assay; format: functional, cell-based; conditions: HCT-116, 48 h
# HCT-116 [8] = test: Cytotoxicity against human HCT116 cells after 72 hrs by MTT assay; format: functional, cell-based
# HeLa [9] = test: Antiproliferative activity against human HeLa cells assessed as increase of floating cells in total cell population at 64 uM after 24 hrs; format: functional
# Outline: (§2)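 Cells seeded (8 · 10^5 per 60 mm dish), allowed to settle 24 h at 37 °C, 5% CO2, then treated with a single concentration for 24 or 48 h. Adherent and floating cells counted by Coulter counter. Total cell number given as % of untreated control; floating cells as % of total cell number.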
# HeLa [10] = test: Antiproliferative activity against human HeLa cells assessed as decrease in total cell population at 64 uM after 24 hrs; format: functional; parameters: scale not given: the % may be the effect or the level left; outline: as §2
# HeLa [11] = test: Antiproliferative activity against human HeLa cells assessed as increase of floating cells in total cell population at 64 uM after 48 hrs; format: functional; outline: as §2
# HeLa [12] = test: Antiproliferative activity against human HeLa cells assessed as decrease in total cell population at 64 uM after 48 hrs; format: functional; parameters: scale not given: the % may be the effect or the level left; outline: as §2
# HCT-116 [13] = test: Antiproliferative activity against human HCT116 cells assessed as increase of floating cells in total cell population at 27 uM after 24 hrs; format: functional; outline: as §2
# HCT-116 [14] = test: Antiproliferative activity against human HCT116 cells assessed as decrease in total cell population at 27 uM after 24 hrs; format: functional; parameters: scale not given: the % may be the effect or the level left; outline: as §2
# HCT-116 [15] = test: Antiproliferative activity against human HCT116 cells assessed as increase of floating cells in total cell population at 27 uM after 48 hrs; format: functional; outline: as §2
# HCT-116 [16] = test: Antiproliferative activity against human HCT116 cells assessed as decrease in total cell population at 27 uM after 48 hrs; format: functional; parameters: scale not given: the % may be the effect or the level left; outline: as §2
# HeLa [17] = test: Induction of apoptosis in human HeLa cells at 64 uM after 24 hrs; format: functional
# Outline: (§3)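 After 24 or 48 h of drug exposure, all cells were collected, combining trypsinised adherent cells with floating cells from the medium. Cells (1 × 10^6) were fixed in cold 70% ethanol overnight at −20 °C and stained with DAPI (10 µg/mL) for 30 min in the dark at RT. Under fluorescence microscopy, 300 cells per sample were scored, with condensed or fragmented nuclei counted as apoptotic.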
# HeLa [18] = test: Induction of apoptosis in human HeLa cells at 64 uM after 48 hrs; format: functional; outline: as §3
# HCT-116 [19] = test: Induction of apoptosis in human HCT116 cells at 27 uM after 24 hrs; format: functional; outline: as §3
# HCT-116 [20] = test: Induction of apoptosis in human HCT116 cells at 27 uM after 48 hrs; format: functional; outline: as §3
# HeLa [21] = test: Cell cycle arrest in human HeLa cells assessed as accumulation at G0/G1 phase at 64 uM after 24 hrs; format: functional; outline: as §1
# HeLa [22] = test: Cell cycle arrest in human HeLa cells assessed as accumulation at G0/G1 phase at 64 uM after 48 hrs; format: functional; outline: as §1
# HCT-116 [23] = test: Cell cycle arrest in human HCT116 cells assessed as accumulation at G0/G1 phase at 27 uM after 24 hrs; format: functional
# Outline: (§4)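 Adherent plus floating cells (5 · 10^5) collected 24 or 48 h after treatment, fixed in cold 70% ethanol at −20 °C overnight, washed in PBS. RNase A (100 µg/mL) and propidium iodide (20 µg/mL) in Vindelov's solution, 30 min at RT. Flow cytometry with 488 nm excitation, emission 585 ± 21 nm; % cells per cycle phase from DNA content histograms.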
# HCT-116 [24] = test: Cell cycle arrest in human HCT116 cells assessed as accumulation at G0/G1 phase at 27 uM after 48 hrs; format: functional; outline: as §4
# HeLa [25] = test: Cell cycle arrest in human HeLa cells assessed as accumulation at S phase at 64 uM after 24 hrs; format: functional; outline: as §1
# HeLa [26] = test: Cell cycle arrest in human HeLa cells assessed as accumulation at S phase at 64 uM after 48 hrs; format: functional; outline: as §1
# HCT-116 [27] = test: Cell cycle arrest in human HCT116 cells assessed as accumulation at S phase at 27 uM after 24 hrs; format: functional; outline: as §1
# HCT-116 [28] = test: Cell cycle arrest in human HCT116 cells assessed as accumulation at S phase at 27 uM after 48 hrs; format: functional; outline: as §1
# HeLa [29] = test: Cell cycle arrest in human HeLa cells assessed as accumulation at G2/M phase at 64 uM after 24 hrs; format: functional; outline: as §1
# HeLa [30] = test: Cell cycle arrest in human HeLa cells assessed as accumulation at G2/M phase at 64 uM after 48 hrs; format: functional; outline: as §1
# HCT-116 [31] = test: Cell cycle arrest in human HCT116 cells assessed as accumulation at G2/M phase at 27 uM after 24 hrs; format: functional; outline: as §1
compound,measurement,setting,value
COc1cc([C@@H]2c3cc4c(cc3[C@@H](O[C@@H]3O[C@@H]5CO[C@@H](C)O[C@H]5[C@H](O)[C@H]3O)[C@H]3COC(=O)[C@H]23)OCO4)cc(OC)c1O [ETOPOSIDE],pIC50,HeLa [1],5.54
CCNC(=O)Nc1ccc2cc3ccc(NC(=O)NCC)cc3nc2c1.Cl,Activity,HCT-116 [2],14.85%
same,Activity,DNA [3],Active
same,K,DNA [4],4.2 ×10⁵ /M
same,Activity,DNA [5],Active
same,pIC50,HeLa [1],4.19
same,pIC50,HeLa [6],4.22
same,pIC50,HCT-116 [7],4.56
same,pIC50,"HCT-116 [8]; Homo sapiens, HCT-116, 72 h",4.46
same,Activity,HeLa [9],3.58%
same,Activity,HeLa [10],95.15%
same,Activity,HeLa [11],4.63%
same,Activity,HeLa [12],93.61%
same,Activity,HCT-116 [13],6.2%
same,Activity,HCT-116 [14],79.4%
same,Activity,HCT-116 [15],5.68%
same,Activity,HCT-116 [16],75.37%
same,Activity,HeLa [17],1.33%
same,Activity,HeLa [18],0.89%
same,Activity,HCT-116 [19],3.22%
same,Activity,HCT-116 [20],3.44%
same,Activity,HeLa [21],63.51%
same,Activity,HeLa [22],71.26%
same,Activity,HCT-116 [23],47.44%
same,Activity,HCT-116 [24],53.7%
same,Activity,HeLa [25],23.73%
same,Activity,HeLa [26],19.5%
same,Activity,HCT-116 [27],34.06%
same,Activity,HCT-116 [28],31.45%
same,Activity,HeLa [29],12.75%
same,Activity,HeLa [30],9.23%
same,Activity,HCT-116 [31],18.5%
CC(C)C1=Cc2ccc3c(c2C(=O)C1=O)CCCC3(C)C [MILTIRONE],Activity,HCT-116 [8],12.39 µM
